Measurements from different studies.
Each line is one published result; the experiments were not run side by side.
Action: inhibitor
rep main protease: Replicase polyprotein 1ab, main protease (rep, Severe acute respiratory syndrome coronavirus 2, UniProt P0DTD1)
rep methyltransferase: Replicase polyprotein 1ab, methyltransferase (rep, Severe acute respiratory syndrome coronavirus 2, UniProt P0DTD1)

Compound | target | observed | method | IC50 [µM]
Cc1nn(-c2ccc(Cl)cc2)c2c1C(c1ccc(Cl)c(Cl)c1)C(C#N)=C(N)O2 (stereo not drawn) | rep main protease | enzyme activity |  | 100
COc1cc(CC2NCCc3cc(O)c(O)cc32)cc(OC)c1OC (stereo not drawn) | rep main protease | enzyme activity |  | > 20
Cc1ccc(C(=O)Nc2ccc(S(=O)(=O)O)c3cc(S(=O)(=O)O)cc(S(=O)(=O)O)c23)cc1NC(=O)c1cccc(NC(=O)Nc2cccc(C(=O)Nc3cc(C(=O)Nc4ccc(S(=O)(=O)O)c5cc(S(=O)(=O)O)cc(S(=O)(=O)O)c45)ccc3C)c2)c1 | rep methyltransferase | enzyme activity |  | 105
CCCCCCCCCCCCCCCCCC[S+](CCC)c1ccccc1C(=O)OCC (stereo not drawn) | rep main protease | enzyme activity |  | > 20
COc1cc(C[C@@H](C)[C@@H](C)Cc2ccc(O)c(OC)c2)ccc1O | rep main protease | enzyme activity | FRET | 4.12
Oc1c(Cl)cc(Cl)c(Cl)c1Cc1c(O)c(Cl)cc(Cl)c1Cl | rep methyltransferase | enzyme activity |  | 8.65
CN(C(=O)[C@H](Cc1ccccc1)NC(=O)OCc1ccccc1)N(C#N)CCC(N)=O | rep main protease | enzyme activity |  | 2.33
COC(=O)c1ccc(NC(=O)Cn2c3ccccc3n3c(=O)cc(-c4ccc(C)cc4)nc23)cc1 | rep methyltransferase | enzyme activity |  | > 250
O=c1c2ccccc2[se]n1-c1cccc2cccnc12 | rep main protease | enzyme activity | FRET | 2.6
CCOc1cc(C(Nc2cc(C)ccn2)c2ccc3cccnc3c2O)ccc1OC (stereo not drawn) | rep main protease | enzyme activity |  | 0.27
O=C1c2ccccc2NC(c2cc(Cl)ccc2O)N1N=Cc1cc(Cl)ccc1O (stereo not drawn) | rep main protease | enzyme activity in cells |  | 10
COC(=O)N[C@H](C(=O)N[C@@H](Cc1ccccc1)[C@@H](O)CN(Cc1ccc(-c2ccccn2)cc1)NC(=O)[C@@H](NC(=O)OC)C(C)(C)C)C(C)(C)C | rep main protease | enzyme activity | luciferase | > 240
CC(=O)O/N=C1/C(=O)N(Cc2cc(Cl)ccc2Cl)c2ccc(Cl)cc21 | rep main protease | enzyme activity |  | 17.9
Cc1cccc(C)c1OCC(=O)N[C@@H](Cc1ccccc1)[C@@H](O)C[C@H](Cc1ccccc1)NC(=O)[C@H](C(C)C)N1CCCNC1=O | rep main protease | enzyme activity | luciferase | > 240
O=[N+]([O-])/C=C/c1ccc2c(c1)OCO2 | rep main protease | enzyme activity |  | 14.9
COc1cc(NS(=O)(=O)c2ccc(NC(=O)c3ccc4ccccc4c3)cc2)nc(OC)n1 | rep methyltransferase | enzyme activity |  | 59.2
Cc1nocc1C(=O)N1Cc2ccccc2[C@@H](CNC(=O)c2cncc3ccc(F)cc23)C1 | rep main protease | enzyme activity |  | 56.8
O=C(NC1CCCc2c1[nH]c1ccccc21)c1cc(=O)[nH]c2ccccc12 (stereo not drawn) | rep methyltransferase | enzyme activity |  | 61.5
Oc1cc(O)c2c(c1)O[C@H](c1ccc(O)c(O)c1)[C@H](O)C2 | rep main protease | enzyme activity |  | 0.05
O=C(O)c1nnn(-c2nccs2)c1-c1ccc2c(c1)OCO2 | rep methyltransferase | enzyme activity |  | 55.8
NC(Cc1cc(O)c(O)cc1O)C(=O)O (racemic) | rep main protease | enzyme activity |  | > 20
N#CC(C(N)=O)=C1Oc2c(cc(O)cc2-c2ccc(Cl)c(Cl)c2)S1 | rep methyltransferase | enzyme activity |  | 45
CCn1c(-c2nonc2N)nc2cnc(Oc3cccc(NC(=O)c4ccc(OCCN5CCOCC5)cc4)c3)cc21 | rep main protease | enzyme activity |  | > 20
c1ccc(-c2nc(N3CCOCC3)[s+]n2-c2ccccc2)cc1 | rep main protease | enzyme activity |  | 0.328
